Shown are actives, neighbours in structure and some others; about 5.8% of the full set was active somewhere.
Pf Dd2 growth: blocks growth of Plasmodium falciparum Dd2 parasites; 2.3% of 94,000 active; activity change, % at 10 µM; P. falciparum Dd2 growth, SYBR Green, 72 h; stronger effect = lower value; in the data active = activity change below about -80%; inconclusive = no clear call, values can overlap the other calls
T cruzi growth-1: blocks T. cruzi growth in NIH3T3 culture | 5.9% of 77,000 active | inhibition, % at 8.34 µM | T. cruzi beta-gal in NIH3T3, GalScreen luminescence, 90 h;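 active = mean inhibition above about 93%, with at least 55% of replicates each passing it, limit read from the data, passing the limit was not always enough; inconclusive = only one of those two conditions holds; inactive = neither condition holds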
IDH1 R132H inh: blocks human IDH1 R132H reductase activity; inhibition, % at 10 µM; O75874; diaphorase/resazurin fluorescence, 60 min; AID 624101; 0.18% of 70,000 active; in the data active = inhibition above about 34%; inconclusive = no clear call, values can overlap the other calls; inactive = below about 11%;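 note: 0% = DMSO and 100% = no enzyme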
Target sequence (O75874 whole entry R132H): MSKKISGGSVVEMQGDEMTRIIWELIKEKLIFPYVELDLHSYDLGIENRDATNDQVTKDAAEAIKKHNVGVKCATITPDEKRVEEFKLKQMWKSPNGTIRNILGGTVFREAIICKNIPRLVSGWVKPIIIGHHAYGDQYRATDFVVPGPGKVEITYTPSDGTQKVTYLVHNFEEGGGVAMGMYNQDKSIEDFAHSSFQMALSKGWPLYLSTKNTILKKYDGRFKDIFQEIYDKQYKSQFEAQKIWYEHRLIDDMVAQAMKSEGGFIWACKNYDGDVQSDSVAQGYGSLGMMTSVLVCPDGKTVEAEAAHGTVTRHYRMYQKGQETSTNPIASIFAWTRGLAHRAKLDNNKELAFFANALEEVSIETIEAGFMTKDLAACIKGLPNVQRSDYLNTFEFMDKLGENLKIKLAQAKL
GASC1 inh: blocks human GASC-1 (KDM4C) demethylase activity | inhibition, % at 12.5 µM | Q9H3R0 | 0.15% of 96,000 active | GST-KDM4C 2-372, H3K9me3 peptide, LANCE TR-FRET | AID 720574;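 active = mean replicate inhibition above about 25%, with at least 55% of replicates also reaching it, limit read from the data, passing the limit was not always enough; inconclusive = only one of those two conditions met; inactive = neither condition met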
Target sequence (Q9H3R0 2-372 limits assumed): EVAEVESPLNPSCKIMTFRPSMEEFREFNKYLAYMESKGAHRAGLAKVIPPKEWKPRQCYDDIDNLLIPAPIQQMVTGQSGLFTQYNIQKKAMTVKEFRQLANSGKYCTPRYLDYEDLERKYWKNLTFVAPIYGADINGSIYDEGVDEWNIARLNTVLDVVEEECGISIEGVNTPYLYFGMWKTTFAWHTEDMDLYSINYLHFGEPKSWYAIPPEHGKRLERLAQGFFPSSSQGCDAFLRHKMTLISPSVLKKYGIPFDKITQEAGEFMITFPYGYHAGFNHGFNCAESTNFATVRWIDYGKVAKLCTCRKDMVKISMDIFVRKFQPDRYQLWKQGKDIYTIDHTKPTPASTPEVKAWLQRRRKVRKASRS
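material = GST-tagged GASC-1 (JMJD2C) catalytic fragment, aa 2-372 | amount = enzyme final amount 10 nM | medium = HEPES buffer, pH 7.5, plus ascorbate | also added = H3K9me3 peptide substrate, Fe(II), 2-oxoglutarate | dosing = single dose | times = 30 min demethylation and 1 h detection at room temperature | detection = LANCE TR-FRET | read-out basis = Fall in 671/618 emission ratio as inhibition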
T cruzi growth-2: blocks T. cruzi growth in NIH3T3 host cells; AID 651739; 72% of 5,600 active; T. cruzi beta-gal in NIH3T3, GalScreen luminescence, 90 h; inhibition, % at 8.35 µM; shares compounds with T cruzi growth-1;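 active = mean replicate inhibition above about 95% and at least 55% of replicates individually reaching it, limit read from the data; inconclusive = only one of the two criteria is met; inactive = neither criterion is met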
T cruzi growth-3: Trypanosoma cruzi proliferation inhibition; shares compounds with T cruzi growth-1; T. cruzi beta-gal in NIH3T3, GalScreen luminescence, 90 h; inhibition, % at 2.09 µM; 21% of 5,600 active;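 active = mean inhibition above about 95%, with at least 55% of replicates also reaching it, limit read from the data; inconclusive = meets just one of the two conditions; inactive = meets neither condition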;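 note: plate controls were neutral control median for no effect and positive control median for full effect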
NIH3T3 tox: kills mouse NIH/3T3 fibroblasts. shares compounds with T cruzi growth-1. NIH/3T3 viability, CellTiter-Glo ATP luminescence, 90 h. cytotoxicity (signal decrease), % at 8.35 µM. 14% of 5,600 active. AID 651742;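 active = mean signal decrease across replicates above about 35% based on untreated-well scatter, with enough replicates individually passing, limit read from the data; inconclusive = no rule stated though some were filed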;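 note: 0% = median of neutral control wells and 100% = median of positive control wells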
NIH3T3 tox 2: cytotoxicity in mouse NIH/3T3 fibroblasts; shares compounds with T cruzi growth-1; NIH/3T3 viability, CellTiter-Glo ATP luminescence, 90 h; inhibition, % at 24.9 µM; 56% of 5,600 active; AID 651744;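 active = mean loss of cell viability signal at or above a set limit, and enough replicates individually reaching it; inconclusive = meets only the mean limit or only the replicate share; inactive = meets neither condition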;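 note: 0% = median of neutral control wells and 100% = median of positive control wells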
* marks the source's active call; other numbers are inactive results; ? = inconclusive; . = not tested or not shown.

SMILES	Pf Dd2 growth	T cruzi growth-1	IDH1 R132H inh	GASC1 inh	T cruzi growth-2	T cruzi growth-3	NIH3T3 tox	NIH3T3 tox 2
N#Cc1ccc(-c2ccc3c(c2)[C@H]2[C@H](CCN2C(=O)C2CC2)[C@@H](CO)N3)cc1	16.3	104.7*	.	?	?	69.5	-1.9	31.7*
CC(=O)N1CC[C@H]2[C@H](CO)Nc3ccc(C#Cc4ccccc4F)cc3[C@H]21	-20.7	.	.	-2.8	.	.	.	.
C[C@H]1CN([C@@H](C)CO)C(=O)c2cc(NS(=O)(=O)c3cccs3)ccc2O[C@H]1CN(C)Cc1ccc(C(=O)Nc2ccccc2N)cc1	-49.4	.	.	0.5	.	.	.	.
COc1ccc(Cl)cc1NC(=O)CN(c1c(C)cccc1C)S(C)(=O)=O	.	.	-0.1	.	.	.	.	.
CNC[C@@H]1Oc2ccc(NC(=O)NC3CCCCC3)cc2CC(=O)N([C@H](C)CO)C[C@H]1C	47.9	119.0*	0.2	-0.2	21.8	-24.6	9.7	-12.7
Cc1cccc(S(=O)(=O)N2C[C@H]3[C@@H](c4ccccc42)[C@H](CO)N3CC2CCCC2)c1	-41.3	?	.	1.8	111.6*	72.0	7.1	?
CCCNC(=O)N(C)C[C@@H]1Oc2cc(-c3ccncc3)ccc2S(=O)(=O)N([C@H](C)CO)C[C@H]1C	-1.1	107.2*	-1.4	0.1	87.5	75.9	1.4	13.4
C[C@H](CO)N1C[C@H](C)[C@@H](CN(C)Cc2cccc(F)c2)Oc2cc(C#Cc3ccccn3)ccc2S1(=O)=O	-38.0	116.8*	1.6	-13.3	94.0	111.5*	-35.0	8.1
CN1C(=O)c2cc(NC(=O)c3ccc(Cl)cc3)ccc2OC[C@@H]2O[C@H](CC(=O)NCc3cccc(F)c3)CC[C@@H]21	-22.6	101.1*	.	-3.0	92.2	65.9	42.7*	34.4*
C[C@@H]1CCCCO[C@H](CN(C)Cc2ccc3c(c2)OCO3)[C@@H](C)CN([C@H](C)CO)C(=O)c2cc(NC(=O)Nc3ccc(C(F)(F)F)cc3)ccc2O1	-47.5	?	2.5	-0.7	93.6	112.6*	18.7	101.7*
COc1ccc(S(=O)(=O)N(C)C[C@H]2Oc3c(NC(=O)Nc4cccc5ccccc45)cccc3C(=O)N([C@H](C)CO)C[C@@H]2C)cc1	-66.7	117.0*	.	.	108.3*	61.1	-0.3	16.4
Cc1ccccc1-c1ccc([C@H]2[C@@H](CO)N3CCCCN(C(=O)Nc4ccccc4)C[C@H]23)cc1	-20.4	34.5	.	-2.3	.	.	.	.
Cc1ccc(NC(=O)c2[nH]c3c(c2C)C(=O)CC(c2ccc(C(C)(C)C)cc2)C3)cc1C (centres undefined)	.	.	-0.6	.	.	.	.	.
CCc1cnc(N2[C@H](C#N)[C@@H](c3ccccc3)[C@H]2CO)s1	20.5	6.5	.	-1.1	.	.	.	.
C[C@H](CO)N1C[C@H](C)[C@H](CN(C)S(=O)(=O)c2ccccc2F)Oc2cc(-c3ccccc3)ccc2S1(=O)=O	-35.3	120.2*	-0.7	1.3	100.4*	89.9	?	45.1*
C[C@@H]1CN([C@@H](C)CO)C(=O)c2cc(C#CC3CCCC3)cnc2O[C@@H]1CN(C)S(=O)(=O)c1cccc(F)c1	-57.7	104.2*	-3.6	-1.4	96.2*	71.9	28.8	74.5*
OC[C@H]1CC[C@@H]2O[C@H](CCc3ccc(-c4ccc(F)cc4)cc3)[C@@H](n3cc(C4CC4)nn3)C[C@@H]2O1	-47.0	.	.	.	.	.	.	.
C[C@@H]1CN([C@@H](C)CO)S(=O)(=O)c2ccc(C#Cc3ccccn3)cc2O[C@@H]1CN(C)Cc1ccccc1	-32.8	108.0*	-0.7	-4.6	109.0*	86.2	43.5*	20.7
CCCNC(=O)N1[C@H](CO)[C@@H](c2ccc(C3=CCCCC3)cc2)[C@@H]1C#N	-27.0	105.0*	.	-2.0	90.3	63.5	5.6	19.7
Cc1ccc(/C=N/NC(=O)c2cccc(C(=O)NO)c2)o1	.	.	-0.1	.	.	.	.	.
COc1ccc(S(=O)(=O)N(C)CC(=O)Nc2cccc(C)c2C)cc1Cl	.	.	-0.5	.	.	.	.	.
C=C(C(=O)O)[C@@H]1CC[C@@]2(C)C=CC(=O)[C@@H](CCC3(O)C(=O)C=C[C@]4(C)CC[C@@H](C(=C)C(=O)O)C[C@@H]34)[C@@H]2C1 (some centres undefined)	.	.	0.2	.	.	.	.	.
Cn1c(SCC(=O)c2ccc(F)cc2)nnc1-c1ccc(NC(=O)c2ccccc2Br)cc1	.	.	-0.3	.	.	.	.	.
C[C@@H]1CN([C@H](C)CO)S(=O)(=O)c2ccc(C#Cc3cccc(F)c3)cc2O[C@H]1CN(C)S(=O)(=O)c1ccccc1F	-76.0	111.0*	0.2	-0.3	109.0*	106.2*	31.5	35.2*
COc1ccc(C#Cc2ccc3c(c2)[C@H]2[C@H](CCN2C(=O)c2ccncc2)[C@H](CO)N3)cc1	-59.7	100.8*	.	0.0	107.3*	61.0	25.9	37.5*
SMILES	Pf Dd2 growth	T cruzi growth-1	IDH1 R132H inh	GASC1 inh	T cruzi growth-2	T cruzi growth-3	NIH3T3 tox	NIH3T3 tox 2
C/C=C/c1ccc([C@@H]2[C@@H](C#N)N(S(=O)(=O)c3cccc(F)c3)[C@@H]2CO)cc1	-34.7	107.1*	.	-0.6	81.6	45.8	11.1	25.2*
Cc1c(NC(=O)CN(c2cc(Cl)c(Cl)cc2Cl)S(C)(=O)=O)cccc1[N+](=O)[O-]	.	.	0.3	.	.	.	.	.
C[C@H]1CN([C@@H](C)CO)C(=O)c2cc(C#Cc3cccc(F)c3)cnc2O[C@H]1CN(C)C(=O)C1CCCCC1	-72.5	99.1	-0.3	0.8	.	.	.	.
FC(F)(F)Oc1ccc(Nc2n[nH]c(=S)s2)cc1	.	.	6.9	.	.	.	.	.
C[C@@H]1CN([C@@H](C)CO)C(=O)c2cc(NC(=O)Nc3ccccc3)ccc2O[C@@H](C)CCCCO[C@H]1CN(C)Cc1ccccc1	-66.6	.	.	-0.2	.	.	.	.
CN1c2ccc(-c3ccccc3)cc2[C@@H]2[C@@H](CCN2C(=O)Cc2ccccc2)[C@@H]1CO	10.3	101.8*	.	-1.8	103.1*	110.8*	-14.7	105.6*
O=C(Nc1ccccc1)N1CCCCN2[C@H](C1)[C@H](c1ccc(C#Cc3cccnc3)cc1)[C@@H]2CO	-24.8	109.6*	.	-3.0	70.1	-15.4	-0.1	7.2
COC(=O)c1cc(Br)ccc1NC(=O)COc1ccc(C(C)(C)C)cc1	.	.	0.0	.	.	.	.	.
Cc1ccc(S(=O)(=O)NCC[C@@H]2CC[C@@H](NC(=O)c3cccc(F)c3)[C@@H](CO)O2)cc1	12.7	21.9	-0.5	0.3	.	.	.	.
COc1cc(Br)cc2cc(C(=O)NCCCN3CCOCC3)c(=O)oc12	.	.	-1.0	.	.	.	.	.

From PubChem
